Reference: ChEMBL document CHEMBL1255219, “Discovery of a β-d-2'-deoxy-2'-α-fluoro-2'-β-C-methyluridine nucleotide prodrug (PSI-7977) for the treatment of hepatitis C virus” (J Med Chem, 2010)

Experiments:
[1] = test system: Hepatitis C virus; test: Antiviral activity against HCV infected in human clone A cells; format: functional, Hepacivirus hominis
In short: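 Clone A replicon cells seeded at 1500 cells/well. Compounds serially diluted in G418-free culture medium and added, then incubated 4 days at 37 °C in 5% CO2. HCV RNA quantified by real-time RT-PCR as ΔCt relative to the mean no-drug control.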

[2] = test system: Hepatitis C virus; test: Antiviral activity against HCV infected in human clone A cells assessed as inhibition of cellular rRNA replication at 50 uM; format: functional, Hepacivirus hominis
[3] = test system: Rattus norvegicus; test: AUC (0 to infinity) in rat liver assessed as 2'-F-2'-C-Methyluridine-5''-TP level at 50 mg/kg, po; format: ADME, organism-based; parameters: time infinity, dose 50 mg/kg, route oral; conditions: in vivo
In short: (§1)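 Rats given a single oral gavage dose of 50 mg/kg in 0.5% carboxymethylcellulose sodium, 5 mL/kg. Livers taken at 0.5, 1, 2, 4, 6 and 12 h after CO2 sacrifice and ice-cold saline perfusion, then snap-frozen. Homogenized in 3 volumes of cold 70% methanol with 20 mM EDTA/EGTA. Triphosphate measured by LC/MS/MS (ESI, MRM negative mode), noncompartmental analysis.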

[4] = test system: Rattus norvegicus; test: AUC (0 to t) in rat liver assessed as 2'-F-2'-C-Methyluridine-5''-TP level at 50 mg/kg, po; format: ADME, organism-based; parameters: dose 50 mg/kg, route oral; conditions: in vivo; in short: as §1
[5] = test system: Rattus norvegicus; test: Cmax in rat liver assessed as 2'-F-2'-C-Methyluridine-5''-TP level at 50 mg/kg, po; format: ADME, organism-based; parameters: dose 50 mg/kg, route oral; conditions: in vivo; in short: as §1
[6] = test system: Rattus norvegicus; test: Tmax in rat liver assessed as 2'-F-2'-C-Methyluridine-5''-TP level at 50 mg/kg, po; format: ADME, organism-based; parameters: dose 50 mg/kg, route oral; conditions: in vivo; in short: as §1
[7] = Half life in human liver S9 fraction at 100 uM; format: ADME, subcellular
In short: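 Compound at 100 μM in 50 mM K2HPO4 pH 7.4 with 5 mM MgCl2. Started with 4 mg/mL human liver S9 at 37 °C. Samples at 0–24 h quenched with acetonitrile. Parent remaining measured by LC/MS/MS peak area relative to 0 h, and half-life calculated.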

[8] = Half life in simulated intestinal fluid of pH 7.5 at 50 ug/mL; format: physicochemical
In short: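 Compound at 50 μg/mL in simulated gastric fluid (pH 1.2) or simulated intestinal fluid (pH 7.5), 37 °C, 20 h. Injected by reverse-phase HPLC every 2 h, peak area at 260 nm.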

[9] = Half life in simulated gastric fluid at pH 1.2 at 50 ug/mL; format: physicochemical
In short: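 Compound at 50 μg/mL in simulated gastric fluid (pH 1.2) or simulated intestinal fluid (pH 7.5), 37 °C, 20 h. Injected by reverse-phase HPLC every 2 h, peak area at 260 nm. Percent parent remaining relative to 0 h, giving half-life.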

[10] = species: Homo sapiens; test: Half life in human plasma at 100 uM

COC(=O)C1(NP(=O)(OC[C@H]2O[C@@H](n3ccc(=O)[nH]c3=O)[C@](C)(F)[C@@H]2O)Oc2ccc(F)cc2)CC1 (stereo partly drawn)
EC90 ([1]; Hepatitis C virus): > 50000 nM
inhibition at 50 µM [2]: 0%

CC(C)OC(=O)[C@H](C)NP(=O)(OC[C@H]1O[C@@H](n2ccc(=O)[nH]c2=O)[C@](C)(F)[C@@H]1O)Oc1ccc(Br)cc1 (stereo partly drawn)
EC90 ([1]; Hepatitis C virus): 570 nM
inhibition at 50 µM [2]: 0%

CCOC(=O)[C@H](C)NP(=O)(OC[C@H]1O[C@@H](n2ccc(=O)[nH]c2=O)[C@](C)(F)[C@@H]1O)Oc1ccc(Cl)cc1 (stereo partly drawn)
EC90 ([1]; Hepatitis C virus): 390 nM
inhibition at 50 µM [2]: 0%

CCC(C)OC(=O)[C@H](C)NP(=O)(OC[C@H]1O[C@@H](n2ccc(=O)[nH]c2=O)[C@](C)(F)[C@@H]1O)Oc1ccccc1 (stereo partly drawn)
EC90 ([1]; Hepatitis C virus): 60 nM
inhibition at 50 µM [2]: 93.8%

CCOC(=O)[C@H](C)NP(=O)(OC[C@H]1O[C@@H](n2ccc(=O)[nH]c2=O)[C@](C)(F)[C@@H]1O)Oc1ccc(Br)cc1 (stereo partly drawn)
EC90 ([1]; Hepatitis C virus): 360 nM
inhibition at 50 µM [2]: 80.5%

C[C@H](NP(=O)(OC[C@H]1O[C@@H](n2ccc(=O)[nH]c2=O)[C@](C)(F)[C@@H]1O)Oc1ccccc1)C(=O)OCCF (stereo partly drawn)
EC90 ([1]; Hepatitis C virus): 1720 nM
inhibition at 50 µM [2]: 43.8%

COC(=O)[C@H](Cc1c[nH]c2ccccc12)NP(=O)(OC[C@H]1O[C@@H](n2ccc(=O)[nH]c2=O)[C@](C)(F)[C@@H]1O)Oc1ccccc1 (stereo partly drawn)
EC90 ([1]; Hepatitis C virus): 15600 nM
inhibition at 50 µM [2]: 68.4%

CCOP(=O)(N[C@@H](C)C(=O)OC)OC[C@H]1O[C@@H](n2ccc(=O)[nH]c2=O)[C@](C)(F)[C@@H]1O (stereo partly drawn)
EC90 ([1]; Hepatitis C virus): > 50000 nM
inhibition at 50 µM [2]: 16.8%

CC(C)OC(=O)[C@H](C)NP(=O)(OC[C@H]1O[C@@H](n2ccc(=O)[nH]c2=O)[C@](C)(F)[C@@H]1O)Oc1ccc(F)cc1 (stereo partly drawn)
EC90 ([1]; Hepatitis C virus): 770 nM
AUC [3]: 7375 ng·h/g
AUC [4]: 6140 ng·h/g
Cmax [5]: 519 ng/g
Tmax [6]: 6 h
half-life at 100 µM [7]: 0.42 h
half-life at 50 ug/mL [8]: > 20 h
half-life at 50 ug/mL [9]: > 20 h
inhibition at 50 µM [2]: 0%
half-life at 100 µM [10]: > 24 h

COC(=O)[C@H](C)NP(=O)(OC[C@H]1O[C@@H](n2ccc(=O)[nH]c2=O)[C@](C)(F)[C@@H]1O)Oc1ccc(Cl)c(Cl)c1 (stereo partly drawn)
EC90 ([1]; Hepatitis C virus): 450 nM
inhibition at 50 µM [2]: 63.7%

COC(=O)[C@H](CCSC)NP(=O)(OC[C@H]1O[C@@H](n2ccc(=O)[nH]c2=O)[C@](C)(F)[C@@H]1O)Oc1ccccc1 (stereo partly drawn)
EC90 ([1]; Hepatitis C virus): 60100 nM
inhibition at 50 µM [2]: 24.1%

CC(C)OC(=O)C(C)N[P@](=O)(OC[C@H]1O[C@@H](n2ccc(=O)[nH]c2=O)[C@](C)(F)[C@@H]1O)Oc1ccccc1 (single isomer, unassigned) [SOFOSBUVIR]
EC90 [1]: > 50000 nM

C[C@H](NP(=O)(OC[C@H]1O[C@@H](n2ccc(=O)[nH]c2=O)[C@](C)(F)[C@@H]1O)Oc1ccccc1)C(=O)Oc1ccccc1 (stereo partly drawn)
EC90 ([1]; Hepatitis C virus): 18500 nM
inhibition at 50 µM [2]: 0%

COC(=O)[C@H](C)NP(=O)(OC[C@H]1O[C@@H](n2ccc(=O)[nH]c2=O)[C@](C)(F)[C@@H]1O)Oc1cccc2ccccc12 (stereo partly drawn)
EC90 ([1]; Hepatitis C virus): 90 nM
inhibition at 50 µM [2]: 95.4%

COC(=O)[C@@H](NP(=O)(OC[C@H]1O[C@@H](n2ccc(=O)[nH]c2=O)[C@](C)(F)[C@@H]1O)Oc1ccccc1)C(C)C (stereo partly drawn)
EC90 ([1]; Hepatitis C virus): > 50000 nM
inhibition at 50 µM [2]: 0%

C[C@H](NP(=O)(OC[C@H]1O[C@@H](n2ccc(=O)[nH]c2=O)[C@](C)(F)[C@@H]1O)Oc1ccc(Br)cc1)C(=O)OC1CCCCC1 (stereo partly drawn)
EC90 ([1]; Hepatitis C virus): 39 nM
inhibition at 50 µM [2]: 91.5%

CCOC(=O)[C@H](C)NP(=O)(OC[C@H]1O[C@@H](n2ccc(=O)[nH]c2=O)[C@](C)(F)[C@@H]1O)Oc1ccc(F)cc1 (stereo partly drawn)
EC90 ([1]; Hepatitis C virus): 760 nM
AUC [3]: 5423 ng·h/g
AUC [4]: 4191 ng·h/g
Cmax [5]: 291 ng/g
Tmax [6]: 4 h
half-life at 100 µM [7]: 0.23 h
half-life at 50 ug/mL [8]: > 20 h
half-life at 50 ug/mL [9]: 17 h
inhibition at 50 µM [2]: 55.3%
half-life at 100 µM [10]: > 8 h

CC(C)C(=O)OC[C@H]1O[C@@H](n2ccc(N)nc2=O)[C@](C)(F)[C@@H]1OC(=O)C(C)C [MERICITABINE]
EC90 ([1]; Hepatitis C virus): 3900 nM
inhibition at 50 µM [2]: 0%

CCCCCOC(=O)[C@H](C)NP(=O)(OC[C@H]1O[C@@H](n2ccc(=O)[nH]c2=O)[C@](C)(F)[C@@H]1O)Oc1ccccc1 (stereo partly drawn)
EC90 ([1]; Hepatitis C virus): > 50000 nM
inhibition at 50 µM [2]: 92%

C[C@H](NP(=O)(OC[C@H]1O[C@@H](n2ccc(=O)[nH]c2=O)[C@](C)(F)[C@@H]1O)Oc1ccccc1)C(=O)OCC(F)F (stereo partly drawn)
EC90 ([1]; Hepatitis C virus): 6800 nM
inhibition at 50 µM [2]: 38.3%

CCOC(=O)[C@H](C)NP(=O)(OC[C@H]1O[C@@H](n2ccc(=O)[nH]c2=O)[C@](C)(F)[C@@H]1O)Oc1ccccc1 (stereo partly drawn)
EC90 ([1]; Hepatitis C virus): 980 nM
inhibition at 50 µM [2]: 36.9%

COC(=O)[C@H](Cc1ccccc1)NP(=O)(OC[C@H]1O[C@@H](n2ccc(=O)[nH]c2=O)[C@](C)(F)[C@@H]1O)Oc1ccccc1 (stereo partly drawn)
EC90 ([1]; Hepatitis C virus): 57600 nM
inhibition at 50 µM [2]: 20.6%

COC(=O)C(C)(C)NP(=O)(OC[C@H]1O[C@@H](n2ccc(=O)[nH]c2=O)[C@](C)(F)[C@@H]1O)Oc1ccc(F)cc1 (stereo partly drawn)
EC90 ([1]; Hepatitis C virus): 2200 nM
inhibition at 50 µM [2]: 0%

COC(=O)[C@H](C)NP(=O)(OC[C@H]1O[C@@H](n2ccc(=O)[nH]c2=O)[C@](C)(F)[C@@H]1O)Oc1ccc(Cl)cc1 (stereo partly drawn)
EC90 ([1]; Hepatitis C virus): 580 nM
inhibition at 50 µM [2]: 62.8%

C[C@H](NP(=O)(OC[C@H]1O[C@@H](n2ccc(=O)[nH]c2=O)[C@](C)(F)[C@@H]1O)Oc1ccccc1)C(=O)OCc1ccccc1 (stereo partly drawn)
EC90 ([1]; Hepatitis C virus): 130 nM
inhibition at 50 µM [2]: 74.3%

COC(=O)[C@H](C)NP(=O)(OC[C@H]1O[C@@H](n2ccc(=O)[nH]c2=O)[C@](C)(F)[C@@H]1O)Oc1ccc(Cl)cc1Cl (stereo partly drawn)
EC90 ([1]; Hepatitis C virus): 690 nM
inhibition at 50 µM [2]: 10.9%

C[C@H](NP(=O)(OC[C@H]1O[C@@H](n2ccc(=O)[nH]c2=O)[C@](C)(F)[C@@H]1O)Oc1ccc(Cl)cc1)C(=O)OC1CCCCC1 (stereo partly drawn)
EC90 ([1]; Hepatitis C virus): 54 nM
inhibition at 50 µM [2]: 66.9%

C[C@H](NP(=O)(OC[C@H]1O[C@@H](n2ccc(=O)[nH]c2=O)[C@](C)(F)[C@@H]1O)Oc1ccccc1)C(=O)OCc1ccc(F)cc1 (stereo partly drawn)
EC90 ([1]; Hepatitis C virus): 240 nM
inhibition at 50 µM [2]: 0%

COC(=O)[C@H](C)NP(=O)(OC[C@H]1O[C@@H](n2ccc(=O)[nH]c2=O)[C@](C)(F)[C@@H]1O)Oc1ccc(F)cc1 (stereo partly drawn)
EC90 ([1]; Hepatitis C virus): 690 nM
inhibition at 50 µM [2]: 16.8%

COC(=O)[C@H](C)NP(=O)(OC[C@H]1O[C@@H](n2ccc(=O)[nH]c2=O)[C@](C)(F)[C@@H]1O)Oc1ccc(Br)cc1 (stereo partly drawn)
EC90 ([1]; Hepatitis C virus): 2110 nM
inhibition at 50 µM [2]: 30.8%

CCCCOC(=O)[C@H](C)NP(=O)(OC[C@H]1O[C@@H](n2ccc(=O)[nH]c2=O)[C@](C)(F)[C@@H]1O)Oc1ccccc1 (stereo partly drawn)
EC90 ([1]; Hepatitis C virus): 90 nM
inhibition at 50 µM [2]: 79.6%

C[C@H](NP(=O)(OC[C@H]1O[C@@H](n2ccc(=O)[nH]c2=O)[C@](C)(F)[C@@H]1O)Oc1ccccc1)C(=O)OC1CCCCC1 (stereo partly drawn)
EC90 ([1]; Hepatitis C virus): 250 nM
AUC [3]: 8831 ng·h/g
AUC [4]: 6487 ng·h/g
Cmax [5]: 557 ng/g
Tmax [6]: 2 h
half-life at 100 µM [7]: 1.4 h
half-life at 50 ug/mL [8]: > 20 h
half-life at 50 ug/mL [9]: 17 h
inhibition at 50 µM [2]: 61%
half-life at 100 µM [10]: > 24 h

CC[C@H](NP(=O)(OC[C@H]1O[C@@H](n2ccc(=O)[nH]c2=O)[C@](C)(F)[C@@H]1O)Oc1ccccc1)C(=O)OC (stereo partly drawn)
EC90 ([1]; Hepatitis C virus): 1610 nM
inhibition at 50 µM [2]: 0%

COC(=O)CNP(=O)(OC[C@H]1O[C@@H](n2ccc(=O)[nH]c2=O)[C@](C)(F)[C@@H]1O)Oc1ccccc1 (stereo partly drawn)
EC90 ([1]; Hepatitis C virus): 22100 nM
inhibition at 50 µM [2]: 0%

COC(=O)[C@H](CC(C)C)NP(=O)(OC[C@H]1O[C@@H](n2ccc(=O)[nH]c2=O)[C@](C)(F)[C@@H]1O)Oc1ccccc1 (stereo partly drawn)
EC90 ([1]; Hepatitis C virus): 5400 nM
inhibition at 50 µM [2]: 0%
